# Measured values published in PMC5356508 (Bioconjugate chemistry, 2016).
# Where “and” joins values, the source holds several entries; their conditions need not be identical. Equal values may be shown once. Read-outs that look alike come from different tables or passages of the source.
# Key:
# [1] = Hydrolytic release of paclitaxel by compound 4 in buffer; format: physicochemical; settings: 3:1 methanol/PBS buffer pH 7.4; pseudo 1st order kinetics
# Procedure, shortened: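 Test compound stock in methanol was mixed with 1 M PBS pH 7.4 (3:1 methanol:buffer) in a sealed, stirred vial. Aliquots were taken at 0 min and from 30 to 1440 min. Parent and released drug were quantified by C18 reverse-phase HPLC (gradient from 1:1 MeOH:H2O to 100% MeOH, 1 mL/min) against standard curves of both compounds.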
# [2] = system: A2780 human ovarian cancer cell line; experiment: Antiproliferative assay; format: cell-based
# [3] = Pharmacokinetics: whole blood paclitaxel levels in tumor burdened mice; format: in vivo, B16/F10 tumor burdened C57Bl/6 mice; settings: 5 μg injected, ELISA, Figure 3A
# [4] = Release of paclitaxel in bicarbonate buffer without or with dithiothreitol; format: physicochemical
# [5] = Generation of paclitaxel in rabbit whole blood; format: in vitro ADME; settings: without BME
# [6] = system: A2780 human ovarian cancer cell line; settings: cited from earlier work
# [7] = Accumulation of paclitaxel in solid tumors; format: in vivo, B16/F10 tumor-bearing C57BL/6 mice; settings: C57BL/6, mouse, tumor homogenate, iv, 2.5 mg/kg
# B16/F10 melanoma = experiment: Treatment of tumor-burdened mice; format: in vivo, C57BL/6 mice; settings: treated days 0, 2, 5, 7, after 9 days
# Procedure, shortened: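 B16/F10 melanoma cells were implanted in C57BL/6 mice and grown to tumours of about 500 mm3. Groups of n=4 were injected on days 0, 2, 5 and 7 with native drug (2.5 or 40 mg/kg), nanoparticle formulations (2.5 mg/kg drug equivalent) or PBS control. Tumour volume was measured over time, and the % decrease versus control was taken at day 9.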
compound,measurement,setting,value
"CC(=O)OC1C(=O)C2(C)C(OC(=O)OCOC(=O)CCCCC3CCSS3)CC3OCC3(OC(C)=O)C2C(OC(=O)c2ccccc2)C2(O)CC(OC(=O)C(O)C(NC(=O)c3ccccc3)c3ccccc3)C(C)=C1C2(C)C (stereo not shown) [Compound 4, (7-O-Paclitaxelcarbonyloxy)methyl 5-(1,2-dithiolan-3-yl)pentanoate]",half-life of hydrolysis to paclitaxel,[1],3.2 h
same,IC50,[2],4.5 ± 0.4 nM
CC(=O)O[C@H]1C(=O)[C@]2(C)[C@@H](OC(=O)OCc3ccc(SSc4ccccn4)cc3)C[C@H]3OC[C@@]3(OC(C)=O)[C@H]2[C@H](OC(=O)c2ccccc2)[C@]2(O)C[C@H](OC(=O)[C@H](O)[C@@H](NC(=O)c3ccccc3)c3ccccc3)C(C)=C1C2(C)C [Compound 5],release of paclitaxel in the circulation (in words),[3],rapidly degraded to the paclitaxel parent in the circulation
same,IC50,[2],34 ± 18 nM
same,Percent conversion to paclitaxel,"[4]; Buffer + 3-fold excess DTT, 1 h (60 min)",90%
same,Percent conversion to paclitaxel,"[4]; Buffer, incubation 0 h",0.3%
same,Percent conversion to paclitaxel,"[4]; Buffer, incubation 1 h",4.1%
same,Percent conversion to paclitaxel,"[4]; Buffer, incubation 4 h",4%
same,Percent conversion to paclitaxel,"[4]; Buffer, incubation 48 h",14.4%
same,Percent conversion to paclitaxel,"[4]; Buffer, incubation 72 h",50% and 50.4%
same,Conversion to paclitaxel in rabbit whole blood (in words),[5],completely converted to paclitaxel essentially immediately
"CC(=O)OC1C(=O)C2(C)C(O)CC3OCC3(OC(C)=O)C2C(OC(=O)c2ccccc2)C2(O)CC(OC(=O)C(OC(=O)CCC(=O)OCOC(=O)CCCCC3CCSS3)C(NC(=O)c3ccccc3)c3ccccc3)C(C)=C1C2(C)C (stereo not shown) [Compound 6, ((5-(1,2-dithiolan-3-yl)pentanoyl)oxy)methyl paclitaxel-2′-yl succinate]",IC50,[2],6.6 ± 1.7 nM
CC(=O)O[C@H]1C(=O)[C@@]2(C)[C@H]([C@H](OC(=O)c3ccccc3)[C@]3(O)C[C@H](OC(=O)[C@H](O)[C@@H](NC(=O)c4ccccc4)c4ccccc4)C(C)=C1C3(C)C)[C@]1(OC(C)=O)CO[C@@H]1C[C@@H]2O [paclitaxel],IC50,[6],15 ± 1 nM
same,concentration at 24 h,[7],5 ng/mL
same,Response: Decrease in Tumor Volume vs Control,B16/F10 melanoma; Paclitaxel dose 2.5 mg/kg,−24%
same,Response: Decrease in Tumor Volume vs Control,B16/F10 melanoma; Paclitaxel dose 40 mg/kg,−68%
